According to ChEMBL document CHEMBL4602716, “Development of Selective Histone Deacetylase 6 (HDAC6) Degraders Recruiting Von Hippel-Lindau (VHL) E3 Ubiquitin Ligase” (ACS Med Chem Lett, 2020):
The source made the active and inactive calls. The rule behind the calls is not given here.

What was measured:
Format in all cases: cell-based
[1] = molecular target: T1, von Hippel-Lindau disease tumor suppressor/Protein deacetylase HDAC6 (Homo sapiens, UniProt Q9UBN7+P40337); experiment: Protac activity at VHL/HDAC6 in human MM1S cells assessed as HDAC6 degradation at 100 nM measured after 6 hrs by ELISA
Procedure, shortened: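 Linker-length screen. MM1S cells were treated with degraders at 100 nM for 6 h, and HDAC6 protein level was quantified by in-cell ELISA.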
Target sequence in this assay (P40337 whole entry, looked up): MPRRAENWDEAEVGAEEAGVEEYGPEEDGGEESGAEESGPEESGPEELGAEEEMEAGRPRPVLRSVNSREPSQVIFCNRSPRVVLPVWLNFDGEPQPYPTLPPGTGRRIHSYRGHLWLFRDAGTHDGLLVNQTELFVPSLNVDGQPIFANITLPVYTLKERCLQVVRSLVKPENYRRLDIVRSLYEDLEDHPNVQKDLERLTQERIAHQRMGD
Target sequence in this assay (Q9UBN7 whole entry, looked up): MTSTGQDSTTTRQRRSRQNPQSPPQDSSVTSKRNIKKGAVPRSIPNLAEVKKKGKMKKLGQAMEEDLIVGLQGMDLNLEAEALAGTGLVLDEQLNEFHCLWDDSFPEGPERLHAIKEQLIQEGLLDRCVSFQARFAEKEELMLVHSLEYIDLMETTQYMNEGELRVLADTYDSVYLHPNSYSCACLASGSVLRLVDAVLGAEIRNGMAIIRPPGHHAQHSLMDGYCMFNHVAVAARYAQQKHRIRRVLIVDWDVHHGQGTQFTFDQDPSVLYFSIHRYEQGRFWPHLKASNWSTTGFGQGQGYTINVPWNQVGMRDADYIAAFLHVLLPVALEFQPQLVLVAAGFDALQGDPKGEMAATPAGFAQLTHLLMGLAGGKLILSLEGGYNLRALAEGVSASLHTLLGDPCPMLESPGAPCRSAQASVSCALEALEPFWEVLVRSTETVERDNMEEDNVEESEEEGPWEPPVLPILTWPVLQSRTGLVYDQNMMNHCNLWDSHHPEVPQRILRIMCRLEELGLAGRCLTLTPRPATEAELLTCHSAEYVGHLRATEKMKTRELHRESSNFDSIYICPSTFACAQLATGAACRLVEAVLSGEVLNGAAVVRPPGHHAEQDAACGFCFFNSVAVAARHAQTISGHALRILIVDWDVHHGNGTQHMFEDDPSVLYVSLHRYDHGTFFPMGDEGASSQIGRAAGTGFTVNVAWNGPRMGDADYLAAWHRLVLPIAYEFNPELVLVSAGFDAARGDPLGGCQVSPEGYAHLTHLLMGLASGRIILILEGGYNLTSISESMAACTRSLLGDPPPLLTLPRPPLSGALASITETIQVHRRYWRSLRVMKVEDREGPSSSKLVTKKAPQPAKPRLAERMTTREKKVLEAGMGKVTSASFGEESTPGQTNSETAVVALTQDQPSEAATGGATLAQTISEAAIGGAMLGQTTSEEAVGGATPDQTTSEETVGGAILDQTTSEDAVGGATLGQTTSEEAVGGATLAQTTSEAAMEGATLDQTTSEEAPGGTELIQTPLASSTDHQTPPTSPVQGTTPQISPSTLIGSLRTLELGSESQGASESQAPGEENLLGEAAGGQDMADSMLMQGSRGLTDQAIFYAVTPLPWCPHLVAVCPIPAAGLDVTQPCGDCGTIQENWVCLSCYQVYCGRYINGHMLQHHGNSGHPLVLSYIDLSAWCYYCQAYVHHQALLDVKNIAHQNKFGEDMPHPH

[2] = molecular target: T1, von Hippel-Lindau disease tumor suppressor/Protein deacetylase HDAC6; experiment: Protac activity at VHL/HDAC6 in human MM1S cells assessed as HDAC6 degradation at 100 nM measured after 6 hrs by Western blot analysis
Procedure, shortened: (§1)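 MM1S cells were treated with degraders at 100 nM for 6 h. Lysates were analysed by Western blot for HDAC6 and acetylated tubulin.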
Target sequence in this assay (P40337 whole entry, looked up): as the sequence (P40337 whole entry, looked up) above
Target sequence in this assay (Q9UBN7 whole entry, looked up): as the sequence (Q9UBN7 whole entry, looked up) above

[3] = molecular target: T1, von Hippel-Lindau disease tumor suppressor/Protein deacetylase HDAC6; experiment: Protac activity at VHL/HDAC6 in human MM1S cells assessed as increase in tubulin acetylation at 100 nM measured after 6 hrs by Western blot analysis; procedure, shortened: as §1
Target sequence in this assay (P40337 whole entry, looked up): as the sequence (P40337 whole entry, looked up) above
Target sequence in this assay (Q9UBN7 whole entry, looked up): as the sequence (Q9UBN7 whole entry, looked up) above

[4] = molecular target: T1, von Hippel-Lindau disease tumor suppressor/Protein deacetylase HDAC6; experiment: Protac activity at VHL/HDAC6 in human MM1S cells measured after 6 hrs by ELISA
Procedure, shortened: (§2)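 MM1S multiple myeloma cells exposed to degraders for 6 h. HDAC6 protein level was read by in-cell ELISA; dose-response ran from 1 nM to 3 μM. DC50 and Dmax were derived from the dose-response curve.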

[5] = molecular target: T1, von Hippel-Lindau disease tumor suppressor/Protein deacetylase HDAC6; experiment: Protac activity at VHL/HDAC6 in human MM1S cells measured after 6 hrs by ELISA relative to control; procedure, shortened: as §2
Target sequence in this assay (P40337 whole entry, looked up): as the sequence (P40337 whole entry, looked up) above
Target sequence in this assay (Q9UBN7 whole entry, looked up): as the sequence (Q9UBN7 whole entry, looked up) above

[6] = molecular target: T1, von Hippel-Lindau disease tumor suppressor/Protein deacetylase HDAC6; experiment: Protac activity at VHL/HDAC6 in human MM1S cells assessed as HDAC6 degradation at 10 nM measured after 4 hrs by Western blot analysis
Procedure, shortened: (§3)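 Dose-response in MM1S cells treated with degrader from 1 nM to 30 μM for 4 h. Lysates were immunoblotted for HDAC6 and acetylated tubulin.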
Target sequence in this assay (P40337 whole entry, looked up): as the sequence (P40337 whole entry, looked up) above
Target sequence in this assay (Q9UBN7 whole entry, looked up): as the sequence (Q9UBN7 whole entry, looked up) above

[7] = molecular target: T1, von Hippel-Lindau disease tumor suppressor/Protein deacetylase HDAC6; experiment: Protac activity at VHL/HDAC6 in human MM1S cells assessed as HDAC6 degradation at 100 nM measured after 4 hrs by Western blot analysis; procedure, shortened: as §3
Target sequence in this assay (P40337 whole entry, looked up): as the sequence (P40337 whole entry, looked up) above
Target sequence in this assay (Q9UBN7 whole entry, looked up): as the sequence (Q9UBN7 whole entry, looked up) above

[8] = molecular target: T1, von Hippel-Lindau disease tumor suppressor/Protein deacetylase HDAC6; experiment: Protac activity at VHL/HDAC6 in human MM1S cells assessed as compound-VHL complex formation at 3 uM after 6 hrs
[9] = molecular target: T1, von Hippel-Lindau disease tumor suppressor/Protein deacetylase HDAC6; experiment: Protac activity at VHL/HDAC6 in human MM1S cells assessed as compound-HDAC6 complex formation at 3 uM after 6 hrs
[10] = molecular target: T1, von Hippel-Lindau disease tumor suppressor/Protein deacetylase HDAC6; experiment: Protac activity at VHL/HDAC6 in human MM1S cells assessed as induction of tubulin acetylation after 4 hrs by Western blot analysis; procedure, shortened: as §3
[11] = molecular target: T1, von Hippel-Lindau disease tumor suppressor/Protein deacetylase HDAC6; experiment: Protac activity at VHL/HDAC6 in human MM1S cells assessed as induction of tubulin acetylation at 1 uM after 4 hrs by Western blot analysis; procedure, shortened: as §3
[12] = molecular target: T1, von Hippel-Lindau disease tumor suppressor/Protein deacetylase HDAC6; experiment: Protac activity at VHL/HDAC6 in human MM1S cells assessed as increase in tubulin acetylation at 300 nM after 4 hrs by Western blot analysis; procedure, shortened: as §3
[13] = molecular target: von Hippel-Lindau disease tumor suppressor/Histone deacetylase 1 (Homo sapiens) (UniProt Q13547+P40337); experiment: Protac activity at VHL/HDAC1 in human MM1S cells assessed as HDAC1 degradation at 100 nM after 4 hrs by Western blot analysis
[14] = molecular target: von Hippel-Lindau disease tumor suppressor/Histone deacetylase 2 (Homo sapiens) (UniProt Q92769+P40337); experiment: Protac activity at VHL/HDAC2 in human MM1S cells assessed as HDAC2 degradation at 100 nM after 4 hrs by Western blot analysis
[15] = molecular target: von Hippel-Lindau disease tumor suppressor/Histone deacetylase 3 (Homo sapiens) (UniProt O15379+P40337); experiment: Protac activity at VHL/HDAC3 in human MM1S cells assessed as HDAC3 degradation at 100 nM after 4 hrs by Western blot analysis
[16] = molecular target: von Hippel-Lindau disease tumor suppressor/Histone deacetylase 4 (Homo sapiens) (UniProt P56524+P40337); experiment: Protac activity at VHL/HDAC4 in human MM1S cells assessed as HDAC4 degradation at 100 nM after 4 hrs by Western blot analysis
[17] = molecular target: von Hippel-Lindau disease tumor suppressor/Histone deacetylase 5 (Homo sapiens) (UniProt Q9UQL6+P40337); experiment: Protac activity at VHL/HDAC5 in human MM1S cells assessed as HDAC5 degradation at 100 nM after 4 hrs by Western blot analysis
[18] = molecular target: von Hippel-Lindau disease tumor suppressor/Histone deacetylase 7 (Homo sapiens) (UniProt Q8WUI4+P40337); experiment: Protac activity at VHL/HDAC7 in human MM1S cells assessed as HDAC7 degradation at 100 nM after 4 hrs by Western blot analysis
[19] = molecular target: von Hippel-Lindau disease tumor suppressor/DNA-binding protein Ikaros (Homo sapiens) (UniProt P40337+Q13422); experiment: Protac activity at VHL/IKZF1 in human MM1S cells assessed as IKZF1 degradation at 100 nM after 4 hrs by Western blot analysis
[20] = molecular target: von Hippel-Lindau disease tumor suppressor/Zinc finger protein Aiolos (Homo sapiens) (UniProt P40337+Q9UKT9); experiment: Protac activity at VHL/IKZF3 in human MM1S cells assessed as IKZF3 degradation at 100 nM after 4 hrs by Western blot analysis
[21] = molecular target: T1, von Hippel-Lindau disease tumor suppressor/Protein deacetylase HDAC6; experiment: Protac activity at VHL/HDAC6 in human MM1S cells assessed as tubulin acetylation at 100 nM to 1 microM after 6 hrs by Western blot analysis
[22] = molecular target: T1, von Hippel-Lindau disease tumor suppressor/Protein deacetylase HDAC6; experiment: Protac activity at VHL/HDAC6 in human MM1S cells assessed as reduction in protein level at 100 nM after 30 mins by Western blot analysis
[23] = molecular target: T1, von Hippel-Lindau disease tumor suppressor/Protein deacetylase HDAC6; experiment: Protac activity at VHL/HDAC6 in human MM1S cells assessed as reduction in protein level at 100 nM after 4 hrs by Western blot analysis
[24] = molecular target: T1, von Hippel-Lindau disease tumor suppressor/Protein deacetylase HDAC6; experiment: Protac activity at VHL/HDAC6 in human MM1S cells assessed as HDAC6 degradation at 100 nM pretreated for 1 hr in presence of proteasome inhibitor MG132 by Western blot analysis
Procedure, shortened: (§4)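 MM1S cells were pretreated for 1 h with a pathway inhibitor or competing ligand, then given degrader at 100 nM. HDAC6 was read by Western blot. Pretreatment levels: MG132 1 μM, bortezomib 1 μM, MLN4924 5 μM, Next-A 5 μM; VHL-1 was titrated.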

[25] = molecular target: T1, von Hippel-Lindau disease tumor suppressor/Protein deacetylase HDAC6; experiment: Protac activity at VHL/HDAC6 in human MM1S cells assessed as HDAC6 degradation at 100 nM pretreated for 1 hr in presence of proteasome inhibitor Bortezomib by Western blot analysis; procedure, shortened: as §4
[26] = molecular target: T1, von Hippel-Lindau disease tumor suppressor/Protein deacetylase HDAC6; experiment: Protac activity at VHL/HDAC6 in human MM1S cells assessed as HDAC6 degradation at 100 nM pretreated for 1 hr in presence of HDAC6 inhibitor Next-A by Western blot analysis; procedure, shortened: as §4
[27] = molecular target: T1, von Hippel-Lindau disease tumor suppressor/Protein deacetylase HDAC6; experiment: Protac activity at VHL/HDAC6 in human MM1S cells assessed as HDAC6 degradation at 100 nM pretreated for 1 hr in presence of 5 uM VHL-1 by Western blot analysis; procedure, shortened: as §4
[28] = molecular target: T1, von Hippel-Lindau disease tumor suppressor/Protein deacetylase HDAC6; experiment: Protac activity at VHL/HDAC6 in human HEK293T cells assessed as induction of HDAC degradation by Western blot analysis; conditions: HEK-293T
[29] = molecular target: T1, von Hippel-Lindau disease tumor suppressor/Protein deacetylase HDAC6; experiment: Protac activity at VHL/HDAC6 in human A549 cells assessed as induction of HDAC degradation by Western blot analysis
[30] = molecular target: T1, von Hippel-Lindau disease tumor suppressor/Protein deacetylase HDAC6; experiment: Protac activity at VHL/HDAC6 in human MCF7 cells assessed as induction of HDAC degradation by Western blot analysis
[31] = molecular target: T1, von Hippel-Lindau disease tumor suppressor/Protein deacetylase HDAC6; experiment: Protac activity at VHL/HDAC6 in human U87MG cells assessed as induction of HDAC degradation by Western blot analysis; conditions: U-87MG ATCC
[32] = molecular target: T2, von Hippel-Lindau disease tumor suppressor/Protein deacetylase HDAC6 (Mus musculus) (UniProt Q9Z2V5+P40338); experiment: Protac activity at VHL/HDAC6 in mouse 4935 cells assessed as HDAC6 degradation at 10 nM to 10 uM after 6 hrs by Western blot analysis
T2 sequence (P40338 whole entry, looked up): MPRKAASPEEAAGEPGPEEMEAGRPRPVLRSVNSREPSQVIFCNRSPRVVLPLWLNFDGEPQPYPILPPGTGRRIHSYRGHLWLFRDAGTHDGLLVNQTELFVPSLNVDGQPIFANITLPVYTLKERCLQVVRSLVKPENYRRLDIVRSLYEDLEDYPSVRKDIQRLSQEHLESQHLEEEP
T2 sequence (Q9Z2V5 whole entry, looked up): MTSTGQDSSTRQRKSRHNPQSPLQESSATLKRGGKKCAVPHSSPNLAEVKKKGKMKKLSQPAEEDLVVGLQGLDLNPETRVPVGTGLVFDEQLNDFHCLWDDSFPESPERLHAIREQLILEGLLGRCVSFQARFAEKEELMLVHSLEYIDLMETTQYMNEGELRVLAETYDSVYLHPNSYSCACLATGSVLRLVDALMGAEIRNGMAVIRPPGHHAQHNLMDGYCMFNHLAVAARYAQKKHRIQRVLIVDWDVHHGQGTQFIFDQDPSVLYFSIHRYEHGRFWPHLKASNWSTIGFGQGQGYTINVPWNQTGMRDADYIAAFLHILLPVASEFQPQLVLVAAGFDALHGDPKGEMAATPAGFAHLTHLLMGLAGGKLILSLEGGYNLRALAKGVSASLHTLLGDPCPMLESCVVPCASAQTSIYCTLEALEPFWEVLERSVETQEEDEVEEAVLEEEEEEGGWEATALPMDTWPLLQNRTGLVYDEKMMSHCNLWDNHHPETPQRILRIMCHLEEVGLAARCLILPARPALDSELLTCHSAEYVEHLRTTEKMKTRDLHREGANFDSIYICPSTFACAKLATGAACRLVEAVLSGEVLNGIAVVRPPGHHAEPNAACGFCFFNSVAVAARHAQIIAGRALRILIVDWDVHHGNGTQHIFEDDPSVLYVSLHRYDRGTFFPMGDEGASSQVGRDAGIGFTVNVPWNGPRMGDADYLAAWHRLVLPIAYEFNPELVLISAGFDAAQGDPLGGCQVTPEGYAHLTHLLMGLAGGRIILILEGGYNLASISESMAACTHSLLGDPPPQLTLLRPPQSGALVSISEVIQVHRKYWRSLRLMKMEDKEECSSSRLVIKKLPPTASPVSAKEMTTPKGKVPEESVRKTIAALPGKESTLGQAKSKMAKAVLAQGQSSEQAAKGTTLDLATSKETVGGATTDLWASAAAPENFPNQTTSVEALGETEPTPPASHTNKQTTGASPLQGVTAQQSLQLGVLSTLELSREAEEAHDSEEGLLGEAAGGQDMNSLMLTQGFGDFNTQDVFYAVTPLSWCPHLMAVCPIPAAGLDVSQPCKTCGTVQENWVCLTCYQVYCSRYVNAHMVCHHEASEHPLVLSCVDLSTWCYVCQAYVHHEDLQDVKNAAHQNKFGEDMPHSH
Procedure, shortened: (§5)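 Mouse 4935 cells were treated with degraders for 6 h, then analysed by Western blot for HDAC6 and acetylated tubulin.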

[33] = molecular target: T2, von Hippel-Lindau disease tumor suppressor/Protein deacetylase HDAC6 (Mus musculus); experiment: Protac activity at VHL/HDAC6 in mouse 4935 cells assessed as tubulin acetylation at 10 nM to 10 uM after 6 hrs by Western blot analysis; procedure, shortened: as §5
[34] = molecular target: T3, von Hippel-Lindau disease tumor suppressor/Protein deacetylase HDAC6 (Mus musculus, UniProt Q9Z2V5+P40338); experiment: Protac activity at VHL/HDAC6 in mouse 4935 cells assessed as HDAC6 degradation after 6 hrs by ELISA
T3 sequence (Q9Z2V5 whole entry): as the sequence (Q9Z2V5 whole entry, looked up) above
T3 sequence (P40338 whole entry): as the sequence (P40338 whole entry, looked up) above

[35] = molecular target: T3, von Hippel-Lindau disease tumor suppressor/Protein deacetylase HDAC6; experiment: Protac activity at VHL/HDAC6 in mouse 4935 cells assessed as HDAC6 degradation after 6 hrs by Western blot analysis; procedure, shortened: as §5
[36] = molecular target: T2, von Hippel-Lindau disease tumor suppressor/Protein deacetylase HDAC6 (Mus musculus); experiment: Protac activity at VHL/HDAC6 in mouse 4935 cells assessed as HDAC6 degradation after 6 hrs by ELISA relative to control

Activity [1]: Active
Activity [2]: Active
Activity [3]: Active
DC50 [4]: 7.1 nM
Emax [5]: 90%
Activity [6]: Active
Activity [7]: Active
Activity [8]: Active
Activity [9]: Active
Activity [10]: Dose-dependent effect
Activity [11]: Active
Activity [12]: Active
Activity [13]: inactive
Activity [14]: inactive
Activity [15]: inactive
Activity [16]: inactive
Activity [17]: inactive
Activity [18]: inactive
Activity [19]: inactive
Activity [20]: inactive
Activity [21]: Active
Activity [22]: Active
Activity [23]: Active
Activity [24]: inactive
Activity [25]: inactive
Activity [26]: inactive
Activity [27]: inactive
Activity [28]: Dose-dependent effect
Activity [29]: Dose-dependent effect
Activity [30]: Dose-dependent effect
Activity [31]: Dose-dependent effect
Activity [32]: Active
Activity [33]: Active
DC50 [34]: 4.3 nM
DC50 [35]: 12 nM
Emax [36]: 57%
SMILES: CCCCN(Cc1ccc(C(=O)NO)cc1)C(=O)Nc1ccc(OCCCCCCCCCCCn2cc(CCCCC(=O)N[C@H](C(=O)N3C[C@H](O)C[C@H]3C(=O)NCc3ccc(-c4scnc4C)cc3)C(C)(C)C)nn2)cc1
